Here are results for one compound from ChEMBL document CHEMBL3244290, “N-Alkyl derivatives of (+/-)-alpha-methyldopamine” (J Med Chem, 1979).

Each structure is given as a SMILES string. Active and inactive are the calls of the source. The rule behind the calls is not given here.

For series [1], the system named is Mus musculus. Description: Toxicity in albino B.K.W mouse assessed as stereotyped head and limb movement at 40 to 80 mg/kg, sc. Format: organism-based. More on the design: dose 40-80 mg/kg, route subcutaneous. The settings on record: in vivo. An outline of the steps: (§1)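 Mice dosed subcutaneously at 20, 40 and 80 mg/kg in 1 mL/kg, doses as free base. Climbing scored as all four paws on the wire, giving a climbing index (% time over 30 min after the first climb) and the maximum time of a single climb. Circling was tested in mice with a unilateral caudate-putamen electrolesion, pre-selected for circling of 7 or more revolutions/2 min in response to apomorphine. Stereotypy was also recorded.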

In series [2] the test system is Mus musculus. Description: Toxicity in albino B.K.W mouse assessed as circling behaviour at 20 to 80 mg/kg, sc. Format: organism-based. The arrangement: dose 20-80 mg/kg, route subcutaneous. Conditions: in vivo. Put shortly: as §1
The species named for series [3] is Rattus norvegicus. Description: Toxicity in Sprague-Dawley rat assessed as locomotor hyperactivity treated bilateral injection into nucleus accumbens at 50 ug. The settings on record: in vivo, other. It is filed as organism-based. Put shortly: (§2)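 Male Sprague-Dawley rats (250 ± 25 g) with stereotaxic guide cannulae aimed at the nucleus accumbens. Tested 10–14 days after surgery with a bilateral 1 μL infusion over 60 s; each rat used once and placement checked histologically. Locomotion counted by photocell cage. Stereotypy scored, where 3–4 = biting, gnawing or licking. Pretreatments given ip: α-methyl-p-tyrosine 250 mg/kg 6 h before, or haloperidol 0.1, propranolol 5 or aceperone 2.5 mg/kg 30 min before.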

For series [4], the system named is Columbidae. Description: Inhibition of apomorphine-induced pecking in pigeon. Format: functional. An outline of the steps:
(§3)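 Pigeons. Compounds given intramuscularly at up to 4 mg/kg to test induction of pecking. Antagonism of pecking induced by apomorphine (1.62 μM/kg) was also tested, and ED50 values were estimated.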

Series [5] is filed under the species Rattus norvegicus. Description: Toxicity in Sprague-Dawley rat assessed as gnawing up to 50 ug injection into nucleus accumbens. Format: organism-based. Conditions: in vivo, other. An outline of the steps:
as §2

The species entered for series [6] is Rattus norvegicus. Description: Toxicity in Sprague-Dawley rat assessed as biting up to 50 ug injection into nucleus accumbens. Format: organism-based. The settings on record: in vivo, other. Put shortly: as §2
Series [7] is described as follows: Toxicity in pigeon assessed as pecking. The settings on record: columbidae. Put shortly:
as §3

The test system of series [8] is Mus musculus. The experiment in a line: Toxicity in albino B.K.W mouse assessed as climbing behaviour at 20 to 80 mg/kg, sc. Conditions: in vivo. The arrangement: dose 20-80 mg/kg, route subcutaneous. It is filed as organism-based. Put shortly:
as §1

Series [9] concerns Canis familiaris. The experiment in a line: Increase in resting heart rate in dog at 0.5 mg/kg, iv by cardiotachometer. Format: functional, organism-based. The arrangement: dose 0.5 mg/kg. Conditions: Canis lupus familiaris. An outline of the steps: (§4)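 Anaesthetised dog (barbital 200 mg/kg). Compounds given intravenously, highest dose tested 1.0 mg/kg. Blood pressure recorded from the right femoral artery and heart rate by cardiometer. Resting heart rate, blood pressure and positive chronotropic responses were assessed after dosing. Doses calculated as free base.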

Series [10] deals with Canis familiaris. Description: Toxicity in dog assessed as emesis at 2 mg/kg, sc. The settings on record: in vivo. It is filed as organism-based, Canis lupus familiaris. More on the design: dose 2 mg/kg, route subcutaneous. An outline of the steps:
(§5)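 Unanaesthetised dogs. For emesis, compound given sc and dogs watched 45 min for an emetic response. For antagonism, compound given sc and apomorphine 100 μg/kg 15 min later.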

The subject of series [11] is Canis familiaris. Description: Increase in blood pressure in dog at 0.5 mg/kg, iv by cardiotachometer. Format: functional, Canis lupus familiaris. An outline of the steps: as §4
Series [12] is filed under the species Canis lupus familiaris. Description: Inhibition of electric stimulated dog right cardioaccelerator nerve. It is filed as functional. An outline of the steps:
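Dog cardioaccelerator nerve preparation under barbital (200 mg/kg) anaesthesia. Compounds given intravenously up to 1.0 mg/kg. Positive chronotropic responses read by cardiometer, with blood pressure taken from the right femoral artery.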

Series [13] deals with Canis familiaris. Description: Inhibition of apomorphine-induced emesis in dog at 2 mg/kg, sc. Format: functional, organism-based. The arrangement: dose 2 mg/kg. Conditions: Canis lupus familiaris. An outline of the steps:
as §5

For series [14], the species on record is Felis catus. The experiment in a line: Inhibition of field stimulation-induced positive ionotrophic response in cat atria. Format: functional. Conditions: Cardiac atrium.
For series [15], the species on record is Rattus norvegicus. Description: Toxicity in Sprague-Dawley rat assessed as licking up to 50 ug injection into nucleus accumbens. The settings on record: in vivo, other. It is filed as organism-based. Put shortly:
as §2

For series [16], the system named is Mus musculus. Description: Toxicity in albino B.K.W mouse assessed as stereotyped behaviour at 20 to 80 mg/kg, sc. Format: organism-based. The arrangement: dose 20-80 mg/kg, route subcutaneous. The settings on record: in vivo. An outline of the steps:
as §1

Series [17] is filed under the species Felis catus. The experiment in a line: Inhibition of field stimulation-induced positive chronotrophic response in cat atria. Format: functional. The settings on record: Cardiac atrium.

For the compound `Br.CCN(CC)C(C)Cc1ccc(O)c(O)c1` (racemic), the Activity entry in [1] is “Toxic”; in series [2], “Non-toxic”; in [3], “Toxic”; in [5], “Non-toxic”; in series [6], “Non-toxic”; in series [7], “Non-toxic”. In addition, the Activity result in [8] was “Non-toxic”; in series [10], “Non-toxic”; in series [11] it was “<=10 mmHg”; in series [15] it was “Non-toxic”; in series [16] it was “Non-toxic”. For the same compound, in series [4], the inhibition result was “Active”. Also, the result in series [9] and in [13] was inactive. The inhibition entry in series [12], in series [14] and in [17] was “inactive” each time.
